# Screens (PubChem BioAssay)
# S100A4 inh HTS – inhibitors of human S100A4 binding to myosin IIA peptide | 360,000 compounds, 0.14% hits | S100A4/TAMRA-MyoIIA peptide fluorescence polarization | inhibition, % at 10.7 µM | P26447;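 active means mean inhibition of at least 70% across replicates, with every replicate also reaching that level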
# Target sequence (P26447 whole entry, looked up): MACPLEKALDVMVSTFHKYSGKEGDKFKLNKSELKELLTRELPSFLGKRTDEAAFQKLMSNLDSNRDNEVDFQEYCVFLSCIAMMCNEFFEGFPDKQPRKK
#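 Material: S100A4 monomer protein | Medium: HEPES pH 7.2 with CaCl2, KCl, NaCl, DTT, Triton | Reagent: Labelled myosin peptide probe, 5 nM | Doses: One dose per compound | Times: 5 min incubation before reading | Benchmarks: Neutral control DMSO, positive control TFP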
# Casp6 inh – blocks human caspase-6 cleavage activity; purified caspase-6, Z-VEID-R110 cleavage fluorescence; inhibition, % at 12.5 µM; 350,000 compounds, 0.53% hits; AID 686996;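 active means mean inhibition across replicates at least about 35%, with every replicate also reaching that limit, limit read from the data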;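 further: 0% = median of neutral control wells and 100% = no fluorescence left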
# Target sequence (P55212 24-179 limits assumed): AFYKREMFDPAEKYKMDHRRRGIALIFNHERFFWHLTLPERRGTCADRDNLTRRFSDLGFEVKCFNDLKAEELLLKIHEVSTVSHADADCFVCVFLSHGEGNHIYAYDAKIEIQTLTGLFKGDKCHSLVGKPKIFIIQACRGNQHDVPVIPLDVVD
# Target sequence (P55212 194-293 limits assumed): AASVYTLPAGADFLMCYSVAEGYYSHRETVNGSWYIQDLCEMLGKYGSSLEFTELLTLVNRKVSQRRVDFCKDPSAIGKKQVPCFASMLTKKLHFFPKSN
# Ecoli rRNA inh – inhibits bacterial ribosomal RNA function over humanized ribosomes | E. coli WT GFP vs humanized-ribosome RFP mutants, fluorescence, 24 h; stronger effect = lower value; DMSO median 0, no signal -100 | GFP signal change (wild-type ribosome), % (concentration not given with the values) | 350,000 compounds, 1.6% hits;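 active means significant combined selectivity score with lowered wild-type GFP, culture density cut under 30%, mutant RFP and density less affected; inactive means any of these conditions unmet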
# ARNT-TACC3 inh – disrupts binding between human ARNT and TACC3. Q9Y6A5. AlphaScreen His-ARNT PAS-B/GST-TACC3 binding, luminescence; TACC3 fragment carries E629A point mutation. inhibition, % at 9.99 µM. 390,000 compounds, 0.66% hits;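 active means mean inhibition of replicates at least 50% and at least half of replicates each reaching 50%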;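 further: 0% = complete ARNT plus TACC3 wells and 100% = ARNT alone without TACC3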
# PGC1a acetyl inh – PGC1a acetylation modulation, inhibitor mode | inhibition, % at 15.6 µM | AID 651687 | 350,000 compounds, 0.17% hits | U2OS PGC1a acetylation, AlphaScreen anti-acetyl-lysine; with virally co-expressed GCN5 acetyltransferase;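 active means every replicate shows inhibition of at least 40%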;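 further: 0% = neutral control wells and 100% = positive control wells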
# ERAP1 HTS inh – inhibitors of human ERAP1 aminopeptidase; Q9NZ08; 340,000 compounds, 0.15% hits; recombinant ERAP1, Leu-AMC fluorescence, 60 min; inhibition, % at 10.7 µM;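 active means mean replicate inhibition of at least 30%, or all replicates individually reaching that 30% level; inactive means mean below 30% and not every replicate reaching it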;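 further: 0% = neutral control wells and 100% = L-leucinethiol positive control wells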
# * hit, by the source's call; · = no result given. Sampled rows, rich in hits. Any-hit rate of the full collection: about 2.4%.
SMILES,S100A4 inh HTS,Casp6 inh,Ecoli rRNA inh,ARNT-TACC3 inh,PGC1a acetyl inh,ERAP1 HTS inh
NC(=O)COC(=O)CSc1cccc2cccc(Cl)c12,11.0,3.7,-29.1*,-2.3,·,6.1
COc1ccc(OC)c(C(=O)Nc2ccc3[nH]ccc3c2)c1,26.4,0.7,-23.4*,4.9,-26.2,-0.1
COc1ccccc1Cn1c(=S)[nH]c2ccc(F)cc2c1=O,-4.2,-0.3,-14.0*,-6.0,-3.3,-10.0
CO[C@@H]1CN(C)C(=O)c2ccc(NC(=O)Nc3ccccc3)cc2OC[C@H](C)N(C(=O)Nc2c(C)noc2C)C[C@H]1C,-4.7,0.9,0.6,-4.3,-6.7,3.8
CN(c1ccccc1)c1nc(N)c([N+](=O)[O-])c(N2CCCC2)n1,-10.8,3.0,-26.7*,8.1,-2.4,3.7
C[C@@H]1CN([C@H](C)CO)C(=O)Cc2cc(NC(=O)CCN3CCOCC3)ccc2O[C@H]1CN(C)C(=O)Nc1ccc2c(c1)OCO2,-31.8,-0.8,2.8,46.5*,-3.2,0.3
C[C@H](O)C#Cc1cnc2c(c1)C(=O)N([C@@H](C)CO)C[C@H](C)[C@H](CN(C)C(=O)Nc1ccc(C(F)(F)F)cc1)O2,-1.6,·,5.7,-5.0,8.0,·
Cc1nnn(C23CC4CC(CC(CC(=O)Nc5cccc(F)c5)(C4)C2)C3)n1,-2.2,-0.6,-8.4,2.8,-3.2,·
C=CCn1cccc(/C=C/C(=O)c2ccc(C(C)(C)C)cc2)c1=S,·,·,·,-20.8,52.6*,·
NC(=O)C[N+]1(CC#CC(O)(c2ccccc2)c2ccccc2)CCCC1,-2.6,-2.8,10.2,-6.4,-8.1,47.3*
Cc1cc2c(NC(=O)Nc3ccc(F)cc3)cccc2nn1,14.8,67.6*,-5.5,24.0,2.9,2.4
CCOC(=O)c1csc(-c2sccc2Br)n1,2.9,3.9,-27.0*,-5.4,·,-1.4
CC1CCCCN1S(=O)(=O)c1ccc(C(=O)Nc2nnc(-c3ccco3)o2)cc1 (stereo unspecified),-24.8,-2.8,-41.4,38.5,·,-0.4
COc1cccc(NC(=O)N(C)C[C@@H]2Oc3ncc(C#Cc4ccc(F)cc4)cc3C(=O)N([C@H](C)CO)C[C@H]2C)c1,5.4,1.1,-7.0,-12.9,-0.2,0.0
CNC(=O)C[C@@H]1CC[C@@H]2[C@H](COc3ccc(NC(=O)Nc4cccc(C)c4)cc3C(=O)N2C)O1,1.4,0.3,0.8,-13.5,4.5,2.9
C[C@@H]1CN([C@@H](C)CO)S(=O)(=O)c2ccc(C#Cc3cccnc3)cc2O[C@H]1CN(C)CC1CCCC1,2.2,·,-4.8,12.4,-10.5,·
CCCCN(c1ccccc1)c1ncnc(N)c1[N+](=O)[O-],3.0,-1.6,13.2,-4.6,52.0*,-0.5
O=C(COc1ccc2ccccc2c1Br)N1CCCC1,-12.2,4.5,-26.0*,1.8,2.2,1.7
COc1ccc(CCn2c(C)nc3ccccc3c2=O)cc1OC,17.3,2.6,5.9,-8.4,-0.2,9.1
Cc1ccc(S(=O)(=O)Nc2ccc3c(c2)C(=O)N([C@H](C)CO)C[C@H](C)[C@H](CN(C)Cc2ccc(Cl)c(Cl)c2)OCCCC[C@H](C)O3)cc1,3.6,-4.0,0.8,·,-0.3,3.2
COc1ccc(OCC(O)COc2ccc(OC)cc2)cc1,·,·,·,1.4,0.5,·
Cc1ccccc1CN1CCc2c(OCC(=O)N3CCCc4ccccc43)cccc2C1=O,·,·,·,-2.6,·,·
CN1CCN(C(=O)C[C@H]2CC[C@H]3[C@@H](COC[C@H](O)CN3C(=O)Nc3ccc(F)cc3)O2)CC1,1.2,-22.2,3.7,-3.7,4.9,-4.1
CCCNC(=O)Nc1ccc2c(c1)OC[C@@H](C)N(C(=O)C1CC1)C[C@@H](C)[C@@H](OC)CN(C)C2=O,13.7,-6.4,0.5,·,-3.4,1.8
N#Cc1cccc(-c2ccc([C@@H]3[C@@H]4CN(S(=O)(=O)c5ccc(-c6ccccc6)cc5)C[C@H]3N4)cc2)c1,2.3,2.1,2.0,·,93.0*,-3.3
SMILES,S100A4 inh HTS,Casp6 inh,Ecoli rRNA inh,ARNT-TACC3 inh,PGC1a acetyl inh,ERAP1 HTS inh
C(=N\Nc1nc2ccccc2s1)/c1ccccn1,2.8,1.6,-29.5*,·,·,·
COc1ccc(S(=O)(=O)N(C)C[C@H]2Oc3ccc(NC(=O)CCCCCC(=O)Nc4ccccc4N)cc3CC(=O)N([C@@H](C)CO)C[C@H]2C)cc1,-1.4,-1.5,-3.4,-3.2,-19.1,0.3
Cc1c(C(=O)N/N=C/c2ccccn2)nnn1-c1nonc1N,-0.4,·,0.0,42.9*,-12.3,-2.1
CCc1ccc2c(c1)C(NC(C)=O)C(=O)N2CCN1CCOCC1 (stereo unspecified),-4.6,53.8*,19.4,-32.2,·,20.6
Cc1noc(C)c1S(=O)(=O)Nc1ccc2c(c1)C(=O)N([C@@H](C)CO)C[C@@H](C)[C@@H](CN(C)C(=O)c1ccncc1)OCCCC[C@@H](C)O2,4.6,-3.4,0.9,-5.1,11.7,1.3
O=C(CSc1ccc2nnc(-c3ccccn3)n2n1)Nc1ccc2c(c1)OCO2,-4.2,-0.2,5.7,51.0*,1.3,9.4
CCCC#Cc1ccc([C@H]2[C@H]3CN(C(=O)c4cccc(F)c4)CC(=O)N3[C@H]2CO)cc1,·,·,3.6,·,·,·
CC1OC(OC2C(Oc3c(-c4ccc(O)cc4)oc4cc(O)cc(O)c4c3=O)OC(COC3O[C@@H](C)[C@H](O)[C@@H](O)C3O)C(O)C2O)C(O)C(O)C1O (stereo partly specified),0.5,0.1,4.7,-4.9,4.5,5.0
COCCCNC(=S)NNC(=O)c1ccccn1,0.0,-1.4,-23.5,66.6*,-1.9,-1.7
CCC1=NN2C(=N)/C(=C/c3cc(C)n(Cc4ccccc4)c3C)C(=O)N=C2S1,-0.3,-0.3,-27.8,4.0,·,·
C[C@H]1CN([C@@H](C)CO)S(=O)(=O)c2ccc(C#CCN(C)C)cc2O[C@H]1CN(C)Cc1ccncc1,-34.6,1.0,-2.9,-5.0,5.4,0.5
Cc1ccc(Cn2nnc3c(=O)n(CC(=O)N4CCN(c5ccccc5)CC4)cnc32)cc1,-1.0,2.2,-25.0*,-0.2,-2.6,1.2
C/C(=N\NC(=O)C1COc2ccccc2O1)c1ccc(C)o1 (stereo unspecified),·,·,·,19.7,1.1,·
CC(C)CC#Cc1cnc2c(c1)C(=O)N([C@H](C)CO)C[C@H](C)[C@@H](CN(C)C(=O)c1cccnc1)O2,-0.3,-2.4,2.1,-4.5,-5.7,0.3
C[C@H]1CN([C@@H](C)CO)C(=O)c2cc(C3=CCCC3)cnc2O[C@@H]1CN(C)C(=O)Nc1ccccc1,3.8,1.6,-0.2,-3.1,-0.3,1.8
